Measurements from article PMC5944575 (Clinical and Translational Science, 2018).
Converted amounts (≈) assume the structure as drawn.

Legend:
[1] = Pharmacokinetics, multiple ascending dose; format: in vivo, human
Summary of the method: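 Amorphous oral suspension was given once daily for 10 days to fasted healthy men (n = 6 per dose), with intensive sampling on days 1 and 10. K₂EDTA plasma and urine were measured by LC-MS/MS with a ¹³C₆-labelled internal standard (validated 1–1,000 nmol/L plasma, 20–20,000 nmol/L urine). Noncompartmental analysis on actual times; CL/F = dose/AUC; CLR = amount excreted unchanged/AUC.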

[2] = Human intestinal Ussing chamber metabolism; format: in vitro ADME; details: data not shown
[3] = test system: ex vivo calcium ionophore stimulated LTB4 production in whole blood; design: species or system human
Summary of the method: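 Lithium-heparin blood was drawn from dosed subjects 24 h before and just before dosing, then at set times after (SAD to 48 h; MAD daily predose and after last dose). Blood aliquots were stimulated in duplicate with 30 μM calcium ionophore A23187 or DMSO at 37°C, 100 rpm, for 30 min, then stopped on ice with EGTA. LTB₄ in plasma was measured by supported liquid extraction LC-MS/MS, against a baseline of the mean day 1/predose value.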

logD = format: physicochemical; details: pH 7.4
[4] = Clinical safety and tolerability in healthy subjects; format: in vivo, human; details: for subjects reporting headache: active drug
Summary of the method: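 Healthy men aged 18–50 (BMI 18–30 kg/m², 50–100 kg), randomized, single-blind, placebo-controlled. SAD: single oral suspension doses of 25–1,200 mg, with sentinel pairs reviewed to 24 h. MAD: 60–600 mg once daily for 10 days. Vital signs, ECG, telemetry, clinical laboratory tests and adverse events were recorded before and after dosing and at follow-up 7–10 days post final dose.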

[5] = test system: cytochrome P450 (CYP)3A4 and CYP3A5; test: In vitro metabolism studies; format: in vitro ADME
[6] = Solubility of amorphous and crystalline form; format: physicochemical; details: amorphous
[7] = test system: LTB4 production in human whole blood; test: LTB4 production in human whole blood in vitro; format: cell-based; details: read-out: IC50, inhibition of LTB4 production
Caco‐2 = test: Caco-2 permeability and efflux; format: in vitro ADME
[8] = Human plasma protein binding; format: in vitro ADME
[9] = Pharmacokinetics, single ascending dose; format: in vivo, human; details: for AUC / CL/F / CLR / t½ / Cmax: geometric mean (%CV); for Tmax: median (range)
Summary of the method: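 Fasted (10 h overnight) healthy men received single oral doses of amorphous suspension, n = 6 per dose. K₂EDTA plasma and pooled urine were assayed by LC-MS/MS with a ¹³C₆-labelled internal standard (validated 1–1,000 nmol/L plasma, 20–20,000 nmol/L urine). Noncompartmental analysis used log-linear trapezoidal AUC extrapolated to infinity; CL/F = dose/AUC; CLR = amount excreted unchanged/AUC.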

5‐LO [10] = details: cited from earlier work
5‐LO [11] = details: at‐risk patients with CAD ref 15; cited from earlier work
[12] = 60 mg OD, day 10, geometric mean (%CV)
[13] = 180 mg OD, day 1, geometric mean (%CV)
[14] = 180 mg OD, day 10, geometric mean (%CV)
[15] = 360 mg OD, day 1, geometric mean (%CV)
[16] = 360 mg OD, day 10, geometric mean (%CV)
[17] = 600 mg OD, day 1, geometric mean (%CV)
[18] = 600 mg OD, day 10, geometric mean (%CV)

Cc1cc(-c2ccc(C(=O)[C@@H]3CCCC[C@H]3C(=O)Nc3cnn4c3C(=O)NCC4)cc2)n[nH]1 [AZD5718]
AUCτ ([1]; 60 mg OD, day 1, geometric mean (%CV)): 1,018 (22.4) nmol*h/L
Tmax ([1]; 60 mg OD, day 1, median (range)): 0.8 (0.5–2.0) h
Cmax ([1]; 60 mg OD, day 1, oral amorphous suspension, N = 6, geometric mean (%CV)): 167 nM
AUCτ [1, 12]: 1,386 (27.4) nmol*h/L
CL/F [1, 12]: 96.9 (27.4) L/h
CLR [1, 12]: 0.64 (16.0) L/h
Cmax [1, 12]: 220 nM
t½ [1, 12]: 11.6 (6.7) h
Tmax ([1]; 60 mg OD, day 10, median (range)): 0.5 (0.5–1.0) h
AUCτ [1, 13]: 3,732 (41.2) nmol*h/L
Cmax [1, 13]: 847 nM
Tmax ([1]; 180 mg OD, day 1, median (range)): 1.0 (1.0–1.0) h
AUCτ [1, 14]: 5,128 (46.9) nmol*h/L
CL/F [1, 14]: 78.6 (46.9) L/h
CLR [1, 14]: 0.75 (16.0) L/h
Cmax [1, 14]: 1240 nM
t½ [1, 14]: 11.2 (13.0) h
Tmax ([1]; 180 mg OD, day 10, median (range)): 1.0 (1.0–1.0) h
AUCτ [1, 15]: 10,350 (28.8) nmol*h/L
Cmax [1, 15]: 2560 nM
Tmax ([1]; 360 mg OD, day 1, median (range)): 1.0 (1.0–2.0) h
AUCτ [1, 16]: 12,760 (31.0) nmol*h/L
CL/F [1, 16]: 63.1 (31.0) L/h
CLR [1, 16]: 0.99 (5.2) L/h
Cmax [1, 16]: 3210 nM
t½ [1, 16]: 9.1 (10.7) h
Tmax ([1]; 360 mg OD, day 10, median (range)): 1.0 (1.0–1.0) h
AUCτ [1, 17]: 16,290 (48.6) nmol*h/L
Cmax [1, 17]: 4930 nM
Tmax ([1]; 600 mg OD, day 1, median (range)): 1.0 (1.0–1.0) h
AUCτ [1, 18]: 23,170 (47.4) nmol*h/L
CL/F [1, 18]: 58.0 (47.4) L/h
CLR [1, 18]: 0.72 (23.3) L/h
Cmax [1, 18]: 5690 nM
t½ [1, 18]: 9.9 (29.2) h
Tmax ([1]; 600 mg OD, day 10, median (range)): 1.5 (1.0–3.0) h
accumulation on repeated dosing ([1]; Ctrough, once daily dosing): small accumulation
time to steady state ([1]; repeated once daily dosing, Ctrough, visual inspection): ~3 days
metabolism kinetics [2]: saturable metabolism
LTB4 production inhibition throughout the day ([3]; MAD, 180, 360, and 600 mg doses, last day of repeated dosing): > 80%
mean LTB4 inhibition throughout the whole day ([3]; SAD, single doses of 300–1,200 mg): > 80%
fold lower IC50 for ex vivo stimulated LTB4 inhibition ([3]; compared with both AM103 and VIA2291): ~100 fold
logD (logD): 2.9
subjects experiencing an AE on active drug ([4]; MAD study): 10 subjects
subjects reporting headache ([4]; MAD study): five
serious adverse events ([4]; SAD 25–1,200 mg and MAD 60–600 mg): no serious adverse events
safety and tolerability findings ([4]; SAD and MAD, healthy subjects): No clinically relevant safety and tolerability findings
subjects experiencing an AE on active drug ([4]; SAD study): 17 subjects
subjects reporting headache ([4]; SAD study): three
maximal tolerated dose ([4]; up to 1,200 mg single, 600 mg OD for 10 days): not established
CYP‐isoforms involved in the metabolism [5]: (CYP)3A4 and CYP3A5
solubility [6]: 20 µM (≈ 8.93 µg/mL)
IC50 [7]: 0.039 µM
Papp (Caco‐2): 24 10^−6 cm/s
efflux ratio (Caco‐2): 7.4
human plasma protein binding [8]: 95.7%
AUC ([9]; 25 mg single dose): 376.3 (38.1) nmol*h/L
CL/F ([9]; 25 mg single dose): 148.8 (38.1) L/h
CLR ([9]; 25 mg single dose): 0.68 (39.4) L/h
t½ ([9]; 25 mg single dose): 10.3 (51.0) h
Tmax ([9]; 25 mg single dose): 3.0 (1.0–6.0) h
AUC ([9]; 50 mg single dose): 727.0 (15.4) nmol*h/L
CL/F ([9]; 50 mg single dose): 153.9 (15.4) L/h
CLR ([9]; 50 mg single dose): 0.62 (14.7) L/h
Cmax ([9]; 50 mg single dose): 81.6 nM
t½ ([9]; 50 mg single dose): 12.5 (33.3) h
Tmax ([9]; 50 mg single dose): 1.0 (1.0–3.0) h
AUC ([9]; 100 mg single dose): 1,441 (45.3) nmol*h/L
CL/F ([9]; 100 mg single dose): 155.6 (45.3) L/h
CLR ([9]; 100 mg single dose): 0.66 (41.0) L/h
Cmax ([9]; 100 mg single dose): 170 nM
t½ ([9]; 100 mg single dose): 12.7 (35.7) h
Tmax ([9]; 100 mg single dose): 1.0 (0.5–3.0) h
AUC ([9]; 300 mg single dose): 8,462 (20.1) nmol*h/L
CL/F ([9]; 300 mg single dose): 79.4 (20.1) L/h
CLR ([9]; 300 mg single dose): 0.67 (23.7) L/h
Cmax ([9]; 300 mg single dose): 2360 nM
t½ ([9]; 300 mg single dose): 13.7 (43.9) h
Tmax ([9]; 300 mg single dose): 1.0 (0.5–1.0) h
AUC ([9]; 600 mg single dose): 18,810 (42.1) nmol*h/L
CL/F ([9]; 600 mg single dose): 71.5 (42.1) L/h
CLR ([9]; 600 mg single dose): 0.70 (15.4) L/h
Cmax ([9]; 600 mg single dose): 5050 nM
t½ ([9]; 600 mg single dose): 11.4 (18.0) h
Tmax ([9]; 600 mg single dose): 1.0 (1.0–2.0) h
AUC ([9]; 1,200 mg single dose): 35,840 (33.8) nmol*h/L
CL/F ([9]; 1,200 mg single dose): 75.0 (33.8) L/h
CLR ([9]; 1,200 mg single dose): 0.62 (12.1) L/h
Cmax ([9]; 1,200 mg single dose): 6880 nM
t½ ([9]; 1,200 mg single dose): 10.3 (19.0) h
Tmax ([9]; 1,200 mg single dose): 1.5 (1.0–2.0) h
relative bioavailability of the crystalline formulation compared with the amorphous formulation ([9]; SAD, oral suspensions, results not presented): much lower
mean terminal half‐life ([9]; after single dose administration and at steady state, all doses): 10 to 12 h
dose‐linearity of exposure ([9]; single and multiple administration, except Ctrough in the MAD): more than dose proportional increase in exposure
median Tmax ([9]; single and multiple dose, amorphous suspension, fasted): ~1 h
renal clearance as share of total oral clearance ([9]; unchanged drug in urine): ~1%

C[C@H](C#Cc1ccc(Cc2ccc(F)cc2)s1)N(O)C(N)=O [VIA‐2291, Atreleuton]
ex vivo stimulated LTB4 production (5‐LO [10]; patients with ACS ref 13): reduced
noncalcified plaque volume (5‐LO [10]; patients with ACS ref 13): reduced
left ventricular ejection fraction (5‐LO [10]; patients with ACS, dose dependent ref 13, 14): improved

CC(c1cc2ccccc2s1)N(O)C(N)=O (centres unmarked) [zileuton]
flow‐mediated dilation in the brachial artery (5‐LO [11]): improved
leukotriene production in blood (5‐LO [11]): inhibited
